What was measured:
MDA-MB-468 = experiment: In vitro antitumor activity against MDA-468 carcinoma cell line.; format: functional, cell-based; details: Homo sapiens
How it was run: (§1)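 MTT assay, 7-day format: 250–300 cells/well, adhered 24 h drug-free, then compound 1 pM–100 μM (n = 8), final DMSO <0.25%; RPMI 1640/10% FCS, 37 °C, 5% CO2. MTT added after exposure, 4 h, formazan dissolved in DMSO–glycine (4:1), absorbance 550 nm.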

MCF7 = experiment: In vitro antitumor activity against MCF-7 carcinoma cell line.; format: functional, cell-based; details: Homo sapiens; how it was run: as §1
NCI [1] = experiment: In vitro antitumor activity against carcinoma cell lines by 2-day assay; format: functional, Homo sapiens
How it was run: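 NCI panel sulforhodamine B assay: line-specific seeding, 24 h drug-free, then five 10-fold dilutions (top 10^-4 M) for 2 days; growth inhibition from protein-stain optical density change; mean log GI50 across panel.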

NCI [2] = experiment: In vitro antitumor activity against carcinoma cell lines by 6-day assay; format: functional, Homo sapiens
How it was run: (§2)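 NCI 60-cell-line panel, sulforhodamine B protein stain. Seeding density set per line's growth; 24 h drug-free incubation, then test agent at five 10-fold dilutions up to 10^-4 M for 6 days of exposure. Growth inhibition derived from change in protein-stain optical density; log GI50 reported.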

Homo sapiens = experiment: In vitro concentration to reduce colony formation of human tumor xenografts to 30% of the control; format: functional
How it was run: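 Clonogenic colony-formation assay using cells from 22 human tumor xenografts, tested at 0.1, 1.0 and 10 μg/mL; colony inhibition expressed as T/C, with T/C < 30% scored active; IC70 concentration reported.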

SK-OV-3 = experiment: In vitro antitumor activity against Ovarian cancer SK-OV-3 cell lines by 6-day assay; format: functional; details: Homo sapiens, SK-OV-3, 144 h; how it was run: as §2
HCC 2998 = experiment: In vitro antitumor activity against colon cancer HCC2998 cell lines by 6-day assay; format: functional; details: Homo sapiens, HCC 2998, 144 h; how it was run: as §2
K562 = experiment: In vitro antitumor activity against Leukemia K-562 cell lines by 6-day assay; format: functional; details: Homo sapiens, K562, 144 h; how it was run: as §2
SF-268 = experiment: In vitro antitumor activity against CNS cancer SF-268 cell lines by 6-day assay; format: functional; details: Homo sapiens, SF-268, 144 h; how it was run: as §2
786-0 = experiment: In vitro antitumor activity against Renal cancer 786-0 cell lines by 6-day assay; format: functional; details: Homo sapiens, 786-0, 144 h; how it was run: as §2
ACHN = experiment: In vitro antitumor activity against Renal cancer ACHN cell lines by 6-day assay; format: functional; details: Homo sapiens, 144 h; how it was run: as §2
SNB-19 = experiment: In vitro antitumor activity against CNS cancer SNB-19 cell lines by 6-day assay; format: functional; details: Homo sapiens, SNB-19, 144 h; how it was run: as §2
SW-620 = experiment: In vitro antitumor activity against colon cancer SW-620 cell lines by 6-day assay; format: functional; details: Homo sapiens, SW-620, 144 h; how it was run: as §2
SK-MEL-28 = experiment: In vitro antitumor activity against melanoma SK-MEL-28 cell lines by 6-day assay; format: functional; details: Homo sapiens, SK-MEL-28, 144 h; how it was run: as §2
DU-145 = experiment: In vitro antitumor activity against Prostate cancer DU145 cell lines by 6-day assay; format: functional; details: Homo sapiens, DU-145, 144 h; how it was run: as §2
CAKI-1 = experiment: In vitro antitumor activity against Renal cancer CAKI-1 cell lines by 6-day assay; format: functional; details: Homo sapiens, CAKI-1, 144 h; how it was run: as §2
HL-60 = experiment: In vitro antitumor activity against Leukemia HL-60(TB) cell lines by 6-day assay; format: functional; details: Homo sapiens, HL-60, 144 h
How it was run: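 NCI 60-line panel screen using a sulforhodamine B protein-stain read-out. Seeding density is set by each line's growth. After a 24-h drug-free period, compound is added at five 10-fold dilutions up to 10^-4 M. Exposure lasts 6 days, and growth inhibition (GI50) is taken from the change in stain optical density.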

MDA-MB-435 = experiment: In vitro antitumor activity against Breast cancer MDA-MB-435 cell lines by 6-day assay; format: functional; details: Homo sapiens, MDA-MB-435, 144 h; how it was run: as §2
NCI-H23 = experiment: In vitro antitumor activity against Non-small cell lung cancer NCI-H23 cell lines by 6-day assay; format: functional; details: Homo sapiens, NCI-H23, 144 h; how it was run: as §2
HCT-116 = experiment: In vitro antitumor activity against colon cancer HCT116 cell lines by 6-day assay; format: functional; details: Homo sapiens, HCT-116, 144 h; how it was run: as §2
HCT-15 = experiment: In vitro antitumor activity against colon cancer HCT-15 cell lines by 6-day assay; format: functional; details: Homo sapiens, HCT-15, 144 h; how it was run: as §2
M14 = experiment: In vitro antitumor activity against melanoma M14 cell lines by 6-day assay; format: functional; details: Homo sapiens, M14, 144 h; how it was run: as §2
UACC-257 = experiment: In vitro antitumor activity against melanoma UACC-257 cell lines by 6-day assay; format: functional; details: Homo sapiens, UACC-257, 144 h; how it was run: as §2
MDA-N = experiment: In vitro antitumor activity against Breast cancer MDA-N cell lines by 6-day assay; format: functional; details: Homo sapiens, 144 h; how it was run: as §2
A498 = experiment: In vitro antitumor activity against Renal cancer A498 cell lines by 6-day assay; format: functional; details: Homo sapiens, A498, 144 h; how it was run: as §2
SNB-75 = experiment: In vitro antitumor activity against CNS cancer SNB-75 cell lines by 6-day assay; format: functional; details: Homo sapiens, SNB-75, 144 h; how it was run: as §2
SK-MEL-5 = experiment: In vitro antitumor activity against melanoma SK-MEL-5 cell lines by 6-day assay; format: functional; details: Homo sapiens, SK-MEL-5, 144 h; how it was run: as §2
MOLT-4 = experiment: In vitro antitumor activity against Leukemia MOLT-4 cell lines by 6-day assay; format: functional; details: Homo sapiens, MOLT-4, 144 h; how it was run: as §2
BT-549 = experiment: In vitro antitumor activity against Breast cancer BT-549 cell lines by 6-day assay; format: functional; details: Homo sapiens, BT-549, 144 h; how it was run: as §2
HOP-92 = experiment: In vitro antitumor activity against Non-small cell lung cancer HOP92 cell lines by 6-day assay; format: functional; details: Homo sapiens, HOP-92, 144 h; how it was run: as §2
KM12 = experiment: In vitro antitumor activity against colon cancer KM12 cell lines by 6-day assay; format: functional; details: Homo sapiens, KM12, 144 h; how it was run: as §2
CCRF-CEM = experiment: In vitro antitumor activity against Leukemia CCRF-CEM cell lines by 6-day assay; format: functional; details: Homo sapiens, 144 h; how it was run: as §2
U-251 = experiment: In vitro antitumor activity against CNS cancer U251 cell lines by 6-day assay; format: functional; details: Homo sapiens, U-251, 144 h; how it was run: as §2
NCI-H322M = experiment: In vitro antitumor activity against Non-small cell lung cancer NCI-H322M cell lines by 6-day assay; format: functional; details: Homo sapiens, 144 h; how it was run: as §2
RPMI-8226 = experiment: In vitro antitumor activity against Leukemia RPMI-8226 cell lines by 6-day assay; format: functional; details: Homo sapiens, RPMI-8226, 144 h; how it was run: as §2
UACC-62 = experiment: In vitro antitumor activity against melanoma UACC-62 cell lines by 6-day assay; format: functional; details: Homo sapiens, UACC-62, 144 h; how it was run: as §2
SN12C = experiment: In vitro antitumor activity against Renal cancer SN12C cell lines by 6-day assay; format: functional; details: Homo sapiens, 144 h; how it was run: as §2
EKVX = experiment: In vitro antitumor activity against Non-small cell lung cancer EKVX cell lines by 6-day assay; format: functional; details: Homo sapiens, 144 h; how it was run: as §2
OVCAR-5 = experiment: In vitro antitumor activity against Ovarian cancer OVCAR-5 cell lines by 6-day assay; format: functional; details: Homo sapiens, OVCAR-5, 144 h; how it was run: as §2
UO-31 = experiment: In vitro antitumor activity against Renal cancer UO-31 cell lines by 6-day assay; format: functional; details: Homo sapiens, UO-31, 144 h; how it was run: as §2
IGROV-1 = experiment: In vitro antitumor activity against Ovarian cancer IGROV1 cell lines by 6-day assay; format: functional; details: Homo sapiens, IGROV-1, 144 h; how it was run: as §2
COLO 205 = experiment: In vitro antitumor activity against colon cancer COLO 205 cell lines by 6-day assay; format: functional; details: Homo sapiens, COLO 205, 144 h; how it was run: as §2
OVCAR-8 = experiment: In vitro antitumor activity against Ovarian cancer OVCAR-8 cell lines by 6-day assay; format: functional; details: Homo sapiens, OVCAR-8, 144 h; how it was run: as §2
HT-29 = experiment: In vitro antitumor activity against colon cancer HT-29 cell lines by 6-day assay; format: functional; details: Homo sapiens, HT-29, 144 h; how it was run: as §2
RXF 393 = experiment: In vitro antitumor activity against Renal cancer RXF393 cell lines by 6-day assay; format: functional; details: Homo sapiens, RXF 393, 144 h; how it was run: as §2
TK-10 = experiment: In vitro antitumor activity against Renal cancer TK-10 cell lines by 6-day assay; format: functional; details: Homo sapiens, TK-10, 144 h; how it was run: as §2
SF-295 = experiment: In vitro antitumor activity against CNS cancer SF-295 cell lines by 6-day assay; format: functional; details: Homo sapiens, SF-295, 144 h; how it was run: as §2
A549 = experiment: In vitro antitumor activity against Non-small cell lung cancer A549/ATCC cell lines by 6-day assay; format: functional; details: Homo sapiens, A549, 144 h; how it was run: as §2
SR = experiment: In vitro antitumor activity against Leukemia SR cell lines by 6-day assay; format: functional; details: Homo sapiens, 144 h; how it was run: as §2

Nc1ccc(-c2nc3ccccc3[nH]2)cc1
IC50 (MDA-MB-468): > 1 µM
IC50 (MCF7): > 10 µM

Nc1ccc(-c2nc3ccccc3o2)cc1
IC50 (MDA-MB-468): > 1 µM
IC50 (MCF7): > 0.1 µM
Mean log GI50 (NCI [1]): -4.26 M

Cc1cc(-c2nc3ccccc3s2)ccc1N
IC50 (MDA-MB-468): < 0.001 µM
IC50 (MCF7): < 0.001 µM
Mean log GI50 (NCI [2]): -5.05 M
Mean IC70 (Homo sapiens): 6.9 µg/mL
Mean log GI50 (NCI [1]): -4.61 M

Nc1ccc(-c2nc3ccccc3s2)cc1Br
GI50 (SK-OV-3): 58.9 µM
GI50 (HCC 2998): < 0.01 µM
GI50 (K562): > 100 µM
GI50 (SF-268): 34.7 µM
GI50 (786-0): 66.1 µM
GI50 (ACHN): 44.7 µM
IC50 (MDA-MB-468): < 0.001 µM
GI50 (SNB-19): 47.9 µM
GI50 (SW-620): 45.7 µM
GI50 (SK-MEL-28): > 100 µM
GI50 (DU-145): > 100 µM
GI50 (CAKI-1): > 100 µM
GI50 (HL-60): 9.55 µM
GI50 (MDA-MB-435): 97.7 µM
GI50 (NCI-H23): 28.8 µM
GI50 (HCT-116): < 0.01 µM
GI50 (HCT-15): 31.6 µM
GI50 (M14): 64.6 µM
GI50 (UACC-257): < 0.01 µM
GI50 (MDA-N): > 100 µM
GI50 (A498): 0.191 µM
GI50 (SNB-75): > 100 µM
GI50 (SK-MEL-5): 15.8 µM
GI50 (MOLT-4): 46.8 µM
IC50 (MCF7): < 0.001 µM
GI50 (BT-549): 57.5 µM
GI50 (HOP-92): 40.7 µM
GI50 (KM12): 69.2 µM
GI50 (CCRF-CEM): 40.7 µM
GI50 (U-251): 37.2 µM
GI50 (NCI-H322M): > 100 µM
GI50 (RPMI-8226): > 100 µM
GI50 (UACC-62): < 0.01 µM
GI50 (SN12C): > 100 µM
Mean log GI50 (NCI [2]): -5.01 M
GI50 (EKVX): 81.3 µM
GI50 (OVCAR-5): < 0.01 µM
GI50 (UO-31): 32.4 µM
GI50 (IGROV-1): < 0.01 µM
GI50 (COLO 205): < 0.01 µM
GI50 (OVCAR-8): 43.7 µM
Mean log GI50 (NCI [1]): -4.67 M
GI50 (HT-29): 24.5 µM
GI50 (RXF 393): 40.7 µM
GI50 (TK-10): < 0.01 µM
GI50 (SF-295): 42.7 µM
GI50 (A549): > 100 µM
GI50 (SR): 47.9 µM

Nc1ccc(-c2nc3ccccc3s2)cc1Cl
IC50 (MDA-MB-468): < 0.001 µM
IC50 (MCF7): < 0.001 µM
Mean log GI50 (NCI [2]): -5.26 M
Mean log GI50 (NCI [1]): -4.75 M

CC(=O)Nc1ccc(-c2nc3ccccc3s2)cc1[N+](=O)[O-]
IC50 (MDA-MB-468): > 1 µM
IC50 (MCF7): > 1 µM

From ChEMBL document CHEMBL1132564, “Antitumor benzothiazoles. 7. Synthesis of 2-(4-acylaminophenyl)benzothiazoles and investigations into the role of acetylation in the antitumor activities of the parent amines” (J Med Chem, 1999)
